The subject of assay [1] is Mus musculus. The assay is described as follows: Inhibition of PREPL in C57B1/6J mouse brain membrane at 16 mg/kg, ip after 4 hrs by competitive activity-based protein profiling-MudPIT method. Format: functional, organism-based. More on the design: dose 16 mg/kg. The gist of the method:
(§1)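 After i.p. dosing in 4:1 PEG300:Tween80, male C57Bl/6J mice were killed at 4 h. Brain membrane proteomes from treated and vehicle mice were labelled with FP-biotin. Labelled proteins were enriched on avidin, digested on-bead with trypsin and analysed by multidimensional LC-MS. Proteins were identified by SEQUEST, and dosed samples were compared with vehicle.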

Assay [2] concerns Mus musculus. The assay is described as follows: Inhibition of ACOT1 in C57B1/6J mouse brain membrane at 16 mg/kg, ip after 4 hrs by competitive activity-based protein profiling-MudPIT method. Format: functional, organism-based. Details: dose 16 mg/kg. The gist of the method:
(§2)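 Mice were dosed 16 mg kg^-1 i.p. or vehicle and killed at 4 h. Brain membrane proteomes were labelled with FP-biotin, avidin-enriched, trypsin-digested on bead, analysed by multidimensional LC-MS and identified by SEQUEST.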

In assay [3] the target is T1, Fatty-acid amide hydrolase 1 (Mus musculus) (UniProt O08914).
T1 sequence (whole entry): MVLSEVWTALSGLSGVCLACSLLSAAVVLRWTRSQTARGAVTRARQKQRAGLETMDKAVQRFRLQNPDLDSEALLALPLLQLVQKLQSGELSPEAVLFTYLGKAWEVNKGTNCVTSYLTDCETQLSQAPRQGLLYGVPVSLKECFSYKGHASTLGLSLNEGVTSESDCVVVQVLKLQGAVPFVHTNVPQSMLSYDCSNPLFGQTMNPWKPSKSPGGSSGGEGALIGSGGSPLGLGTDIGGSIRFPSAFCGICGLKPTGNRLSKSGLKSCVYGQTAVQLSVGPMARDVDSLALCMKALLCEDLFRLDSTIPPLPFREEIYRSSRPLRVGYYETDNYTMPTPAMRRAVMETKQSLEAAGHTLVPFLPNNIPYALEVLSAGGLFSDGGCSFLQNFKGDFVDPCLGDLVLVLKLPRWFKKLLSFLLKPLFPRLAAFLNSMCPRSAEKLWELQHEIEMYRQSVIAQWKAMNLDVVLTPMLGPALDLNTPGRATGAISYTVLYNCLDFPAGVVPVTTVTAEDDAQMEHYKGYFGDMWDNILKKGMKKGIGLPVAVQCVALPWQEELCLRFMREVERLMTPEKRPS
The settings on record: C57B1/6J, Brain, Membrane, 10 uM.

Assay [4] concerns Mus musculus. The assay is described as follows: Induction of hypothermia in CB1 receptor deficient C57B1/6J mouse at 16 mg/kg, ip. The assay is classed as functional, organism-based. More on the design: dose 16 mg/kg. Put shortly:
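Male C57Bl/6J mice, 6-8 weeks, 20-26 g, given 16 mg kg^-1 i.p. in 4:1 v/v PEG300:Tween80 at 4 μl g^-1; vehicle controls received PEG300:Tween80 alone. Cannabinoid effects were scored in the tetrad test.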

For assay [5], the system named is Mus musculus. Nature of the assay: Change in monoacylglycerol level in C57B1/6J mouse brain at 16 mg/kg, ip by LC-MS. Format: functional, organism-based. More on the design: dose 16 mg/kg. The gist of the method:
(§3)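 Mice received 16 mg kg^-1 i.p. in 4:1 PEG300:Tween80 and were killed at 0.5, 1, 2, 4, 8 and 24 h. Brain lipids, including N-acylethanolamines, MAGs, free fatty acids and arachidonic acid, were measured by LC-MS.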

In assay [6] the test system is Mus musculus. Nature of the assay: Inhibition of FAAH in C57B1/6J mouse brain membrane at 4 mg/kg, ip after 4 hrs by competitive activity-based protein profiling method relative to control. Format: functional. The settings on record: route intraperitoneal. The gist of the method:
(§4)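 Male C57Bl/6J mice (6-8 weeks, 20-26 g) given inhibitor i.p. in 4:1 v/v PEG300:Tween80 at 4 ul g^-1 (4-40 mg kg^-1); vehicle controls. Brain membrane proteomes (1 mg ml^-1 in PBS) labelled with FP-rhodamine (2 μM) for 30 min at room temperature. Readout by SDS-PAGE and in-gel fluorescence scanning, compared with vehicle.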

Assay [7] deals with Mus musculus. The assay is described as follows: Change in anandamide level in C57B1/6J mouse brain at 16 mg/kg, ip by LC-MS. More on the design: dose 16 mg/kg. The assay is classed as functional, organism-based. The gist of the method: as §3
Assay [8] has as its system Mus musculus. Nature of the assay: Inhibition of RBBP9 in C57B1/6J mouse brain membrane at 16 mg/kg, ip after 4 hrs by competitive activity-based protein profiling-MudPIT method. Details: dose 16 mg/kg. Format: functional, organism-based. The gist of the method: as §1
Assay [9] deals with Mus musculus. The assay is described as follows: Inhibition of AARE in C57B1/6J mouse brain membrane at 16 mg/kg, ip after 4 hrs by competitive activity-based protein profiling-MudPIT method. Format: functional, organism-based. More on the design: dose 16 mg/kg. The gist of the method:
as §2

Assay [10] has as its system Mus musculus. Nature of the assay: Change in palmitic acid in intraperitoneally dosed C57B1/6J mouse brain by LC-MS. Format: functional, organism-based. Put shortly:
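Male C57Bl/6J mice given 4, 8, 16 or 40 mg kg^-1 i.p. in 4:1 PEG300:Tween80 at 4 μl g^-1, or vehicle, and killed after 4 h. Whole-brain lipids were quantified by LC-MS.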

Assay [11] relates to Mus musculus. The assay is described as follows: Inhibition of FAAH in C57B1/6J mouse brain membrane at 16 mg/kg, ip after 0.5-24 hrs by competitive activity-based protein profiling method. The assay is classed as functional. The settings on record: route intraperitoneal. The gist of the method:
as §4

Assay [12] has as its system Mus musculus. Nature of the assay: Inhibition of PLA2G7 in C57B1/6J mouse brain membrane at 16 mg/kg, ip after 4 hrs by competitive activity-based protein profiling-MudPIT method. The assay is classed as functional, organism-based. Details: dose 16 mg/kg. Put shortly: as §1
For assay [13], the system named is Mus musculus. The assay is described as follows: Decrease in arachidonic acid levels in C57B1/6J mouse brain at 16 mg/kg, ip by LC-MS. The assay is classed as functional, organism-based. Details: dose 16 mg/kg. Put shortly: as §3
Assay [14] deals with Mus musculus. Nature of the assay: Inhibition of FAAH in C57B1/6J mouse brain membrane assessed as elevated level of N-acylethanolamine at 10 mg/kg, ip by competitive activity-based protein profiling method. Format: functional, organism-based. Details: dose 10 mg/kg.
Assay [15] relates to Mus musculus. The assay is described as follows: Inhibition of CG167 in C57B1/6J mouse brain membrane at 16 mg/kg, ip after 4 hrs by competitive activity-based protein profiling-MudPIT method. Details: dose 16 mg/kg. The assay is classed as functional, organism-based. The gist of the method:
as §2

The test system of assay [16] is Mus musculus. Nature of the assay: Change in N-acylethanolamine level in C57B1/6J mouse brain at 16 mg/kg, ip by LC-MS. Details: dose 16 mg/kg. Format: functional, organism-based. The gist of the method:
as §3

The target of assay [17] is T2, Monoacylglycerol lipase ABHD6 (Mus musculus) (UniProt Q8R2Y0).
T2 sequence (whole entry): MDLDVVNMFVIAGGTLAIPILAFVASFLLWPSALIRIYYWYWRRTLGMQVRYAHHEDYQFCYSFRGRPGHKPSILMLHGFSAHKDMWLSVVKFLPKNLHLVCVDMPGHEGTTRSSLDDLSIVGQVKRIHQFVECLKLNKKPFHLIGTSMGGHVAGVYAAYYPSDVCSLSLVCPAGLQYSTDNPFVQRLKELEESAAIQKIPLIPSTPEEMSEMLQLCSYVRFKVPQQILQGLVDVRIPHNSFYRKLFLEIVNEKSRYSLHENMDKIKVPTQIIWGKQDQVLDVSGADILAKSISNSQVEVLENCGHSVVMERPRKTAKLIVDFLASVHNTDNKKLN
The assay is described as follows: Inhibition of ABHD6 in C57B1/6J mouse brain membrane at 10 uM after 30 mins by competitive activity-based protein profiling method. The assay is classed as cell membranes. The gist of the method:
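Mouse brain membrane proteome at 1 mg ml^-1 in PBS was preincubated with inhibitor (1 nM-10 μM) for 30 min at 37°C. FP-rhodamine was then added at 2 μM final for 30 min at room temperature, followed by SDS-PAGE and in-gel fluorescence scanning.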

Assay [18] concerns Mus musculus. Nature of the assay: Inhibition of APT2 in C57B1/6J mouse brain membrane at 16 mg/kg, ip after 4 hrs by competitive activity-based protein profiling-MudPIT method. The assay is classed as functional, organism-based. More on the design: dose 16 mg/kg. Put shortly:
as §2

The source of these data is ChEMBL document CHEMBL1221219, “Selective blockade of 2-arachidonoylglycerol hydrolysis produces cannabinoid behavioral effects” (Nat Chem Biol, 2009).

Molecules are shown by their SMILES. Activity calls are given as the source filed them. The rule behind the calls is not given here.

A word on the inhibition in vivo: it is the share of the control response that was lost under treatment. For the compound `O=C(Oc1ccc([N+](=O)[O-])cc1)N1CCC(C(O)(c2ccc3c(c2)OCO3)c2ccc3c(c2)OCO3)CC1`, the inhibition result in the assay with Mus musculus [1], in the assay with Mus musculus [2], in the assay on Mus musculus [8], in the assay on Mus musculus [9], with Mus musculus [12] and in the assay on Mus musculus [15] was “inactive” each time. Also, the inhibition result with Mus musculus [18] is “inactive”. Further, the inhibition entry (in assay [3]; with Mus musculus [14]; in assay [17]) was “Active” throughout. Moreover, the outcome with Mus musculus [4], with Mus musculus [5], in the assay on Mus musculus [7], in the assay with Mus musculus [10] and in the assay with Mus musculus [16] was inactive. The compound also came in with an inhibition in vivo at 4 mg/kg in the assay on Mus musculus [6] of less than 20%. The inhibition in vivo at 16 mg/kg in the assay on Mus musculus [11] came to 70%. In addition, the outcome in the assay with Mus musculus [13] was Active.
